ChEMBL document CHEMBL1142225, “Inhibiting HIV-1 integrase by shifting its oligomerization equilibrium” (Proc Natl Acad Sci U S A, 2007)
Calls of active or inactive are those of the source. No cut-off for these calls is given here.

Key:
[1] = tested on: Human immunodeficiency virus 1; experiment: Inhibition of HIV1 in sup T1 cells assessed as total reverse transcribed viral DNA at 2 uM by PCR; assay type: functional, organism-based
Outline: (§1)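 Sup T1 cells (RPMI 1640, 10% FCS) were pretreated 2 h with compound, then infected with HIV-1 Δenv/VSV-G (HXB2 backbone) at MOI 2 for 6 h. Total viral DNA was detected by Gag-specific PCR on 10 ng DNA with 3.5 mM MgCl2 and 29 cycles.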

[2] = molecular target: Human immunodeficiency virus type 1 integrase (Human immunodeficiency virus 1, UniProt Q7ZJM1); experiment: Binding affinity to HIV1 integrase tetrameric form by fluorescence anisotrophy
Sequence of Human immunodeficiency virus type 1 integrase (Q7ZJM1 whole entry): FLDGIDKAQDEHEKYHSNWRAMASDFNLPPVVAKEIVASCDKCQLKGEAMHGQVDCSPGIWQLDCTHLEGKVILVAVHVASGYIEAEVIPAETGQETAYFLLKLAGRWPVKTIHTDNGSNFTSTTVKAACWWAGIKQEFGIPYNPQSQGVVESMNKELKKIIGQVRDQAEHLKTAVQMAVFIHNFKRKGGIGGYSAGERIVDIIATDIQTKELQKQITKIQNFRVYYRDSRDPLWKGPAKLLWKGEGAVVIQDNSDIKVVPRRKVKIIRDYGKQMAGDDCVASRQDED
Outline: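 Fluorescence anisotropy at 10°C in 20 mM Tris pH 7.4/185 mM NaCl (ionic strength 190 mM). His-tagged IN was titrated into fluorescein-labeled LEDGF/p75 peptide (0.05–0.1 μM) in 20 aliquots at 1-min intervals. Excitation was 480 nm and emission 530 nm. Kd was obtained from a Hill-equation fit.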

[3] = molecular target: Human immunodeficiency virus type 1 integrase (Human immunodeficiency virus 1) (UniProt Q7ZJM1); experiment: Inhibition of HIV1 integrase binding to LTR DNA by fluorescence anisotrophy
Sequence of Human immunodeficiency virus type 1 integrase (Human immunodeficiency virus 1) (Q7ZJM1 as listed by the source): as the sequence (Q7ZJM1 whole entry) above
Outline: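 Competition anisotropy at 10°C in 20 mM Tris pH 7.4/185 mM NaCl. LEDGF/p75 peptide (500 nM) was preincubated 0.5 h with His-tagged IN (4 μM), then titrated into fluorescein-labeled 36-mer HIV-1 LTR DNA (10 nM). Excitation 480 nm, emission 530 nm.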

[4] = molecular target: Human immunodeficiency virus type 1 integrase (Human immunodeficiency virus 1) (UniProt Q7ZJM1); experiment: Inhibition of HIV1 integrase 3'-end processing activity
[5] = molecular target: Human immunodeficiency virus type 1 integrase (Human immunodeficiency virus 1) (UniProt Q7ZJM1); experiment: Inhibition of HIV1 integrase 3'-end processing activity at 21 uM
[6] = molecular target: Human immunodeficiency virus type 1 integrase (Human immunodeficiency virus 1) (UniProt Q7ZJM1); experiment: Inhibition of HIV1 integrase strand transfer activity in presence of LTR DNA template
[7] = tested on: Human immunodeficiency virus 1; experiment: Inhibition of HIV1 Tat-mediated HIV1 reporter gene expression in human TZM-bl HeLa MAGI cells; assay type: functional, organism-based
Outline: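 TZM-bl (HeLa MAGI) cells carrying a Tat/TAR-driven β-galactosidase reporter were grown in DMEM with 10% FCS, seeded at 10 × 10^3 cells per well, and infected with HIV-1 at equal MOI. Read-out was reporter expression by MAGI assay.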

[8] = tested on: Human immunodeficiency virus 1; experiment: Inhibition of HIV1 replication in human H9 cells assessed as reduction of p24 protein level after 10 days; assay type: functional, organism-based
Outline: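 H9 T-lymphoid cells were preincubated 2 h with compound, then infected with wild-type HIV-1 HXB2 at MOI 0.1 (1 h adsorption at 37°C, then washed). Cells were cultured 10 days, and p24 released into the medium was measured by capture assay.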

[9] = tested on: Human immunodeficiency virus 1; experiment: Inhibition of HIV1 genome integration assessed as integrated viral DNA level at 2.5 uM by RT-PCR method; assay type: functional
Outline: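 Integrated proviral DNA in infected cells was measured by nested real-time PCR. The second round used SYBR green with 300 nM primers and 50 cycles (95°C 15 s, 60°C 60 s). Quantification used a standard curve from full-length HIV-1 HXB2 plasmid (5 ng–0.25 fg). Samples were run in quadruplicate. Results are expressed as percentage of integrated viral DNA.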

HeLa = experiment: Toxicity against human HeLa cells by MTT method; assay type: cell-based
[10] = tested on: Human immunodeficiency virus 1; experiment: Effect on HIV1 replication in sup T1 cells assessed as total reverse transcribed viral DNA level at 12.5 uM by PCR; assay type: functional, organism-based; outline: as §1

Row | Molecule | Activity [1] | Kd [2] | fold inhibition [3] | Activity [3] | Activity [4] | Activity [5] | Activity [6] | Activity [7] | Activity [8] | inhibition at 2.5 µM [9] | Activity (HeLa) | Activity [10]
1 | Cc1cn([C@H]2C[C@H](N=[N+]=[N-])[C@@H](CO)O2)c(=O)[nH]c1=O | Active |  |  |  |  |  |  |  |  |  |  | 
2 | H-WIHAEIKNSLKIDNLDVNRCIEALD-OH |  | 4.4 µM | 3 fold |  |  |  |  |  |  |  |  | 
3 | H-WKKIRRFVSQVIM-OH |  | 12 µM |  | 6 | Active | Active | Active | Dose-dependent effect | Active | > 90% | Non-toxic | inactive
4 | H-WNSLKIDNLDV-OH |  | 3.7 µM | 3 fold |  | Active |  |  | Dose-dependent effect | Active | > 90% | Non-toxic | inactive
